# Published values from different studies.
# Each line is one published result; the experiments were not run side by side.
# Effect on: cell growth or viability
Structure (SMILES),cell line,assay,conditions,CC50 [µM]
CN(C)c1ccc(C(=C2C=CC(=[N+](C)C)C=C2)c2ccc(N(C)C)cc2)cc1,J774,ATP luminescence,72 h,4.91
N#Cc1nc(-c2ccccc2)oc1N1CCCC1CO (stereo not drawn),HFF,ATP luminescence,,> 150
O=c1[nH]c2cc(-c3ccccc3)sc2c(=O)n1O,HFF,MTS,7 days,> 50
NCCCCNC(=O)CN1C(=O)Cc2c([nH]c3ccc(Br)cc23)-c2ccc(Cl)cc21,J774,WST-1,24 h,≥ 100
Nc1nc(O)c2ncn(COC(CO)CO)c2n1,HFF,ATP luminescence,,> 150
O=c1[nH]c2cc(-c3ccccc3)ccc2c(=O)n1O,HFF,MTS,7 days,29
O=C1Cc2c([nH]c3ccc(Br)cc23)-c2ccc(Cl)cc2N1,J774,WST-1,24 h,> 200
O=C1c2ccccc2C(c2ccccc2F)C(=O)N1O (stereo not drawn),HFF,MTS,7 days,26
CNC(=O)CN1C(=O)Cc2c([nH]c3ccc(Br)cc23)-c2ccc(Cl)cc21,J774,WST-1,24 h,≤ 100
O=c1[nH]c2sc3c(c2c(=O)n1O)CCN(Cc1ccccc1)C3,HFF,MTS,7 days,> 50
Cc1ccc(S(=O)(=O)c2nc(S(=O)(=O)NCc3ccccc3)sc2Cl)cc1,HFF,ATP luminescence,,106
Nc1ccn(C[C@@H](CO)OCP(=O)(O)O)c(=O)n1,HFF,ATP luminescence,14 days,60
